From PubChem BioAssay
TAAR1 antagonist: antagonists of human TAAR1; Q96RJ0; CHO RD-HGA16 TAAR1, Fluo-8 calcium fluorescence, antagonist; inhibition, % at 3 µM; 1.5% of 360,000 active; AID 624466;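 active = inhibition above a per-plate cutoff, the mean inhibition of test compounds on that plate plus 3 SD, cut at about 49% in these data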;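 note: 0% = DMSO plus EC80 beta-PEA response and 100% = DMSO alone without agonist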
Target sequence (Q96RJ0 whole entry, looked up): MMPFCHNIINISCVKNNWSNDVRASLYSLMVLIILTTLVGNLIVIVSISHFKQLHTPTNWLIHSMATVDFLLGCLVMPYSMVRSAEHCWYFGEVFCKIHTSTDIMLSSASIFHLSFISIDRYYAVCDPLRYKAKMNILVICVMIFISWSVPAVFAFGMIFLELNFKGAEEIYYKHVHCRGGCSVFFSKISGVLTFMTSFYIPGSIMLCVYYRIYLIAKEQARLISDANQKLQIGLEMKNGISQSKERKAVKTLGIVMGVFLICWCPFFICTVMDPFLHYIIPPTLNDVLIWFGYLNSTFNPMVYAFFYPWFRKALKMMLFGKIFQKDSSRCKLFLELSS
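Assay system: RD-HGA16 CHO cells with stable hTAAR1 and Gα16 / Reagent: EC80 β-phenethylamine stimulus / Doses: 3 µM, single point / Timing: dye loading 75 min at 37 °C, then 30 min room temperature / Measured by: Fluo-8 intracellular calcium dye fluorescence, real-time kinetic reads / Controls: vehicle wells and EC80 agonist wells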
GPR7 antagonist: human neuropeptides B/W receptor 1 antagonism; P48145; GPR7-expressing cells, fluorescence antagonist assay; inhibition, % at 4.4 µM; 1.1% of 290,000 active; in the data active = inhibition above about 16%, passing the limit was not always enough;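 note: cells stimulated with the agonist NPW; 0% = agonist with vehicle and 100% = vehicle without agonist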
Target sequence (P48145 whole entry, looked up): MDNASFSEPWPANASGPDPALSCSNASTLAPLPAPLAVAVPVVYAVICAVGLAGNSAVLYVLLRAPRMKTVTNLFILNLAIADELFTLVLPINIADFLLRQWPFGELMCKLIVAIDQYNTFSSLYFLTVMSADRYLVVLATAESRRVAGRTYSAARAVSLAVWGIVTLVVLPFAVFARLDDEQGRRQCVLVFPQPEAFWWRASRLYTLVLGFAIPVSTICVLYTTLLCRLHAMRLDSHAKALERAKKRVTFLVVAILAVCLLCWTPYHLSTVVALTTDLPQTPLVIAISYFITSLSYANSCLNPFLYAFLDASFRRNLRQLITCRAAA
OX1R antag-1: blocks the human orexin 1 receptor; 0.43% of 330,000 active; AID 434989; CHO/OX1R cells, Fluo-8 calcium fluorescence, orexin A; inhibition, % at 5 µM;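 active = inhibition above its plate's threshold, mean inhibition of all tested compounds on the plate plus 3 SD, cut at about 37% in these data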;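 note: 0% = orexin A challenge wells and 100% = SB-334867-A antagonist wells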
TAAR1 agonist: human TAAR1 agonism; 0.99% of 360,000 active; activation, % at 3 µM; AID 624467; CHO RD-HGA16 TAAR1, Fluo-8 calcium fluorescence; vehicle wells 0%, saturating PEA agonist 100%;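 active = activation above the mean activation of all test compounds in the run plus 3 SD, cut at about 38% in these data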
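System: CHO-derived RD-HGA16 cells with stable Gα16 and human TAAR1 / Times: 17-24 h plating, Fluo-8 75 min 37 °C, 30 min RT / Technique: calcium-sensitive Fluo-8 signal, excitation 470-495, emission 515-575 nm / Measure: % activation relative to PEA EC100 response / Benchmarks: DMSO and PEA EC100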
CHO parental Ca: counter-screen for OX1R antagonists: effect in parental CHO cells. AID 463079. 0.63% of 330,000 active. inhibition, % at 5.6 µM. parental CHO-K1, ATP-induced calcium, Fluo-8 fluorescence;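 active = inhibition above that plate's mean sample inhibition plus 3 SD, cut at about 26% in these data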;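 note: 0% = ATP-challenged DMSO wells and 100% = DMSO wells without ATP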
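Material: parental CHO cells / Compound: single nominal dose of 5.6 µM per compound / Signal: Fluo-8 fluorescence / Replicates: singlicate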
OX1R antag-2: OX1R (human) antagonism | OX1R-expressing cells, FRET antagonist read-out | inhibition, % at 6.6 µM | AID 485270 | O43613 | 1.8% of 330,000 active; in the data active = inhibition mostly above about 38%, no sharp cut-off; inactive = mostly below about 40%;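 note: 0% = agonist challenge alone and 100% = reference antagonist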
Active calls of the source: *. Hits are enriched below; roughly 4.6% of the tested compounds scored in any of these assays.

Screening Cc1cccn2c(=O)c3cc(C(=O)NCc4ccco4)c(=N)n(C4CCCC4)c3nc12 returned TAAR1 antagonist -9.6, GPR7 antagonist 5.4, OX1R antag-1 -12.4, TAAR1 agonist -5.5, CHO parental Ca -17.7 and OX1R antag-2 19.3.
Screening CC(C)Oc1cc(F)ccc1-c1cc(C(=O)Nc2cccc(C(F)(F)F)c2)[nH]n1 returned TAAR1 antagonist 55.2* and TAAR1 agonist 1.1.
COc1cc(C(=O)Nc2cccc(NC(=O)c3cccs3)c2)cc(OC)c1OC was read as TAAR1 antagonist 51.2*, GPR7 antagonist -16.9 and TAAR1 agonist 12.3.
CC1=C(C(=O)Nc2cccc(C(=O)N3CCN(c4cccc(C(F)(F)F)c4)CC3)c2)SCCO1 was read as TAAR1 antagonist 55.7*, GPR7 antagonist 7.8, OX1R antag-1 62.1*, TAAR1 agonist 8.2, CHO parental Ca 40.0* and OX1R antag-2 9.4.
Cc1cccn2c(=O)c3cc(C(=O)NCC4CCCO4)c(=N)n(CC4CCCO4)c3nc12 (stereo not given) was read as TAAR1 antagonist -10.4, GPR7 antagonist -4.3, OX1R antag-1 -21.0, TAAR1 agonist -2.7, CHO parental Ca -15.7 and OX1R antag-2 62.5*.
Screening Cc1ccccc1-n1c(=O)c(C#N)cc2c(=O)n3ccccc3nc21 returned TAAR1 antagonist 6.0, GPR7 antagonist 8.2, OX1R antag-1 -8.9, TAAR1 agonist 7.6, CHO parental Ca -11.9 and OX1R antag-2 48.5*.
`O=C(C1=C[C@@H]2[C@H]3C(=O)N(c4ccccc4)C(=O)[C@H]3[C@@H](C(=O)c3ccc(Cl)cc3)N2C=C1)c1ccccc1` gave GPR7 antagonist 1.8, OX1R antag-1 -4.6, CHO parental Ca -11.0 and OX1R antag-2 10.2.
Oc1ccc2ccccc2c1C=Nc1ccc(N2CCOCC2)cc1 was read as TAAR1 antagonist 24.7, GPR7 antagonist -5.3, OX1R antag-1 5.0, TAAR1 agonist 21.1, CHO parental Ca -4.8 and OX1R antag-2 50.7*.
Screening O=C(NCCc1cccs1)C12CN(Cc3ccccc3)CC1C(c1cccc([N+](=O)[O-])c1)=NO2 (stereo not given) returned TAAR1 antagonist 0.2, GPR7 antagonist 1.5, OX1R antag-1 -9.7, TAAR1 agonist 40.1*, CHO parental Ca -5.6 and OX1R antag-2 12.6.
`COc1cc(C(=O)NC2CCN(Cc3ccccc3)CC2)cc(Cl)c1OC` gave TAAR1 antagonist -4.7, GPR7 antagonist 9.0, OX1R antag-1 -16.9, TAAR1 agonist -0.1, CHO parental Ca -15.7 and OX1R antag-2 2.4.
Screening COCCCN1C(=O)C(CC(=O)NCCCN(C)C)CC(C(=O)N2CCOCC2)=C1C (stereo not given) returned TAAR1 antagonist -24.1 and TAAR1 agonist 3.8.
O=S(=O)(c1ccc(Cl)cc1)n1cccn1 was read as TAAR1 antagonist -18.8, GPR7 antagonist 5.0, OX1R antag-1 10.1, TAAR1 agonist 1.6, CHO parental Ca 11.6 and OX1R antag-2 13.9.
COc1ccc(C2(O)CCN(CC(=O)Nc3nc(-c4ccccc4)cs3)CC2)cc1 was read as TAAR1 antagonist 51.3*, GPR7 antagonist 0.9, OX1R antag-1 -21.1, TAAR1 agonist 12.9, CHO parental Ca -16.8 and OX1R antag-2 4.0.
Screening Cc1cccc(N2CCN(C(=O)C3CCC(=O)N(C4CC4)C3)CC2)c1C (stereo not given) returned TAAR1 antagonist -13.1, GPR7 antagonist -5.0, OX1R antag-1 -17.9, TAAR1 agonist 0.5, CHO parental Ca -12.1 and OX1R antag-2 -1.9.
Screening Cc1cc(NC(=O)c2c(F)cccc2Cl)n(-c2nc3ccccc3[nH]2)n1 returned TAAR1 antagonist 50.2*, GPR7 antagonist -2.8, OX1R antag-1 -17.5, TAAR1 agonist 5.6, CHO parental Ca -4.1 and OX1R antag-2 27.9.
For CCOC(=O)/C=C/[C@H]1CCc2cccc(C)c2O1 the results were TAAR1 antagonist -12.2, OX1R antag-1 -20.6, TAAR1 agonist 14.4, CHO parental Ca -10.5 and OX1R antag-2 1.7.
COc1ccc(CCNC(=O)c2ccc(Cl)c(S(=O)(=O)N3CCCCCC3)c2)cc1 was read as TAAR1 antagonist 44.2, OX1R antag-1 46.3*, TAAR1 agonist 14.7, CHO parental Ca 26.8* and OX1R antag-2 15.3.
`CCn1c(C)nc2cc(C(N)=O)ccc21` gave TAAR1 antagonist 5.8, GPR7 antagonist -6.7, OX1R antag-1 -10.7, TAAR1 agonist 3.6, CHO parental Ca -7.8 and OX1R antag-2 7.6.
Cc1ccc(S(=O)(=O)N2CCCC2C(=O)OCc2nc3ccccc3s2)cc1 (stereo not given) was read as TAAR1 antagonist -2.9, GPR7 antagonist 5.6, OX1R antag-1 5.5, TAAR1 agonist 5.4, CHO parental Ca 58.7* and OX1R antag-2 17.5.
`CCOC(=O)C1CCCN(c2nc3ccccc3nc2NS(=O)(=O)c2ccc(C)cc2)C1` (stereo not given) gave TAAR1 antagonist 2.8, OX1R antag-1 -30.5, TAAR1 agonist -2.7, CHO parental Ca -13.0 and OX1R antag-2 0.2.
`Cc1noc(C)c1S(=O)(=O)N1CCCC(C(=O)N2CCN(C3CCCCC3)CC2)C1` (stereo not given) gave TAAR1 antagonist -8.6, GPR7 antagonist 3.1, OX1R antag-1 -20.4, TAAR1 agonist -0.8, CHO parental Ca -16.9 and OX1R antag-2 5.3.
Cc1cc(N/N=C/c2ccccc2)nc(N)n1 was read as TAAR1 antagonist 8.9, GPR7 antagonist -12.2, OX1R antag-1 -4.3, TAAR1 agonist 40.7*, CHO parental Ca -6.0 and OX1R antag-2 21.1.
For COc1ccc(-c2nn(-c3ccccc3)cc2C(=O)Nc2nccs2)cc1 the results were TAAR1 antagonist 47.8, GPR7 antagonist 12.3, OX1R antag-1 -10.9, TAAR1 agonist 11.8, CHO parental Ca -14.9 and OX1R antag-2 25.6.
Screening O=C(CCNC(=O)N1CCn2c1nc1ccccc12)NCc1ccccc1Cl returned TAAR1 antagonist -47.2, GPR7 antagonist 7.5, OX1R antag-1 -15.5, TAAR1 agonist 16.3, CHO parental Ca -16.6 and OX1R antag-2 28.8.
`CSc1nc2c(=O)[nH]cnc2s1` gave TAAR1 antagonist -8.3 and TAAR1 agonist 1.0.
`C/C(=N\NC(=O)C(=O)N/N=C(\C)c1cccc(O)c1)c1cccc(O)c1` gave TAAR1 antagonist -4.7, GPR7 antagonist -8.2, OX1R antag-1 -8.3, TAAR1 agonist 0.0, CHO parental Ca -10.0 and OX1R antag-2 58.0*.
Screening O=C(Nc1ccccc1)c1ccccc1NS(=O)(=O)c1ccc(Cl)s1 returned TAAR1 antagonist 2.5, GPR7 antagonist 16.2, OX1R antag-1 8.6, TAAR1 agonist 1.9, CHO parental Ca 28.2* and OX1R antag-2 64.9*.
For CCOc1cccc(NC(=O)/C(C#N)=C\c2cn(CC(=O)O)c3ccccc23)c1 the results were TAAR1 antagonist -5.2, GPR7 antagonist 0.1, OX1R antag-1 0.2, TAAR1 agonist -0.7, CHO parental Ca -9.2 and OX1R antag-2 55.2*.
